Active and inactive are the calls of the source. No cut-off for these calls is given here.
How the values were obtained:
Bos taurus = species on record: Bos taurus; test: Inhibition of [3H]colchicine binding to bovine brain tubulin at 5 uM relative to control
Outline: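 Reaction mixtures held 1 μM tubulin, 5 μM [3H]colchicine and 5 μM test compound. Inhibition of radiolabelled colchicine binding was measured by a previously described method.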

CCRF-CEM = test: Antiproliferative activity against human CEM cells after 3 days by Coulter counter method; type: functional, cell-based; details: 72 h
Outline: (§1)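 Cells suspended at 300,000–500,000 cells/mL; 100 μL suspension added to 100 μL of compound dilutions. Incubated at 37 °C for 2 days (L1210, FM3A), 3 days (CEM) or 4 days (HeLa), then counted by Coulter counter. IC50 is the concentration giving 50% inhibition of proliferation. Values are mean ± SD of two to three independent experiments.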

HeLa [1] = test: Induction of apoptosis in human HeLa cells at 125 to 500 nM after 24 to 48 hrs by annexin V-FITC/propidium iodide staining-based flow cytometric analysis; type: functional, cell-based
Outline: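 Treated HeLa cells were harvested at 24 or 48 h and double-labeled with annexin-V-FITC, which marks exposed phosphatidylserine, and PI. Apoptotic fractions were measured by flow cytometry; mean ± SEM of three independent experiments.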

HeLa [2] = test: Antiproliferative activity against human HeLa cells after 4 days by Coulter counter method; type: functional, cell-based; details: 96 h; outline: as §1
PBL [3] = test: Growth inhibition of resting human PBL after 72 hrs by MTT assay; type: cell-based
Outline: (§2)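 Donor PBL isolated by density gradient, washed, held overnight at 1.0 × 10^6 cells/mL in RPMI-1640 with 10% FBS. Non-adherent cells reseeded at 5 × 10^5 cells/mL, with 2.5 μg/mL PHA (proliferating) or without it (resting), then given compound dilutions. MTT viability read after 72 h. GI50 is the concentration giving 50% growth reduction; mean ± SEM of two experiments.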

L1210 = test: Antiproliferative activity against mouse L1210 cells after 2 days by Coulter counter method; type: functional, cell-based; details: L1210, 48 h; outline: as §1
HeLa [4] = test: Cell cycle arrest in human HeLa cells assessed as reduction of cells at G1 phase up to 500 uM after 24 hrs by propidium iodide staining-based flow cytometric analysis; type: functional; details: in the assay text read “500 nM” for “500 uM”
Outline: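 5 × 10^5 HeLa cells exposed to graded compound levels for 24 h; harvested, fixed in ice-cold 70% ethanol, lysed in buffer containing RNase A and 0.1% Triton X-100, PI-stained, DNA content read by flow cytometry. Phase percentages are means ± SEM of two independent experiments.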

FM3A = test: Antiproliferative activity against mouse FM3A cells after 2 days by Coulter counter method; type: functional, cell-based; details: 48 h
Outline: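 Cells suspended at 300,000–500,000 cells/mL; 100 μL suspension added to 100 μL of compound dilutions. Incubated at 37 °C for 2 days (L1210, FM3A), 3 days (CEM) or 4 days (HeLa), then counted by Coulter counter. Values are mean ± SD of two to three independent experiments.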

PBL [5] = test: Growth inhibition of human PHA-stimulated PBL after 72 hrs by MTT assay; type: cell-based; outline: as §2
[6] = Inhibition of bovine brain tubulin polymerization in presence of GTP by spectrophotometric analysis; set-up: species or system Bos taurus
Outline: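 0.4 mM GTP added, mixtures rewarmed to 30 °C in cuvettes and turbidity followed at 350 nm.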

HeLa [7] = test: Cell cycle arrest in human HeLa cells assessed as accumulation of cells at G2/M phase at 500 nM after 24 hrs by propidium iodide staining-based flow cytometric analysis
HeLa [8] = test: Cell cycle arrest in human HeLa cells assessed as increase in cells at S phase at 500 nM after 24 hrs by propidium iodide staining-based flow cytometric analysis
HeLa [9] = test: Cell cycle arrest in human HeLa cells assessed as reduction in cdc25c expression at 100 nM after 24 hrs by Western blot analysis
HeLa [10] = test: Cell cycle arrest in human HeLa cells assessed as decrease in Cdk1 Y15 phosphorylated protein level at 250 nM after 24 to 48 hrs by Western blot analysis; type: functional, cell-based
Outline: (§3)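 HeLa cells treated for 24 or 48 h at several concentrations, washed in ice-cold PBS, lysed on ice 30 min and spun at 15000 x g, 4 °C. 10 μg protein separated by SDS-PAGE, blotted, blocked in 3% BSA, probed overnight at 4 °C with primary antibodies, peroxidase secondary and ECL detection. Stripped membranes reprobed for β-actin as loading control.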

HeLa [11] = test: Induction of mitochondrial depolarization in human HeLa cells at 100 to 250 nM by JC-1 staining-based flow cytometric analysis; type: functional, cell-based; details: TDE = time-dependent effect
Outline: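 Mitochondrial potential followed in HeLa cells after 6, 12, 24 or 48 h of exposure. Cells stained with the lipophilic cation JC-1 and the fraction with low Δψmt scored by flow cytometry; mean ± SEM of three independent experiments.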

HeLa [12] = test: Induction of apoptosis in human HeLa cells assessed as decrease in Mcl-1 levels at 100 to 250 nM after 24 hrs by Western blot analysis; type: functional, cell-based
Outline: (§4)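 HeLa cells exposed to compound for varied times, washed twice in ice-cold PBS, lysed on ice 30 min and spun 15000 x g at 4 °C. 10 μg protein per lane by SDS-PAGE, blotted, blocked in 3% BSA, primary antibodies (Bcl-2, Mcl-1) overnight at 4 °C, peroxidase secondary 60 min, ECL detection; membranes stripped and reprobed for β-actin as loading control.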

HeLa [13] = test: Induction of apoptosis in human HeLa cells assessed as decrease in Bcl-2 levels at 100 to 250 nM after 24 hrs by Western blot analysis; type: functional, cell-based; outline: as §4
HeLa [14] = test: Cell cycle arrest in human HeLa cells assessed as increase in cyclin B1 expression after 24 hrs by Western blot analysis; type: functional, cell-based; outline: as §3
HeLa [15] = test: Cell cycle arrest in human HeLa cells assessed as decrease in cyclin B1 expression after 48 hrs by Western blot analysis; type: functional, cell-based; outline: as §3
HeLa [16] = test: Induction of ROS production in human HeLa cells at 250 nM after 12 to 24 hrs by H2DCFDA staining-based flow cytometric analysis; type: functional, cell-based
Outline: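 HeLa cells treated for 6, 12, 24 or 48 h, then loaded with H2-DCFDA and ROS read by flow cytometry; mean ± SEM of three independent experiments.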

COC(=O)c1sc(-c2ccccc2)cc1Nc1cc(OC)c(OC)c(OC)c1
inhibition (Bos taurus): 57%
IC50 (CCRF-CEM): 200 nM
Activity (HeLa [1]): Active
IC50 (HeLa [2]): 670 nM
GI50 (PBL [3]): 45700 nM
IC50 (L1210): 240 nM
Activity (HeLa [4]): Active
IC50 (FM3A): 210 nM
GI50 (PBL [5]): 19000 nM
IC50 [6]: 1300 nM
Activity (HeLa [7]): Active
Activity (HeLa [8]): Active

COC(=O)c1sc(-c2ccc(OC)c(OC)c2)cc1Nc1cc(OC)c(OC)c(OC)c1
inhibition (Bos taurus): 30%
IC50 (CCRF-CEM): 470 nM
IC50 (HeLa [2]): 890 nM
IC50 (L1210): 480 nM
IC50 (FM3A): 430 nM
IC50 [6]: 2700 nM

COC(=O)c1sc(-c2ccc(C)cc2)cc1Nc1cc(OC)c(OC)c(OC)c1
inhibition (Bos taurus): 70%
IC50 (CCRF-CEM): 180 nM
Activity (HeLa [1]): Active
IC50 (HeLa [2]): 260 nM
GI50 (PBL [3]): 31700 nM
IC50 (L1210): 150 nM
Activity (HeLa [4]): Active
IC50 (FM3A): 180 nM
GI50 (PBL [5]): 20000 nM
IC50 [6]: 1200 nM
Activity (HeLa [7]): Active
Activity (HeLa [8]): Active

CCOC(=O)c1sc(-c2ccc(C)cc2)cc1Nc1cc(OC)c(OC)c(OC)c1
IC50 (CCRF-CEM): 760 nM
IC50 (HeLa [2]): 780 nM
IC50 (L1210): 820 nM
IC50 (FM3A): 820 nM

CCOc1ccc(-c2cc(Nc3cc(OC)c(OC)c(OC)c3)c(C(=O)OC)s2)cc1
IC50 (CCRF-CEM): 5400 nM
IC50 (HeLa [2]): 4400 nM
IC50 (L1210): 6300 nM
IC50 (FM3A): 5700 nM

COc1ccc(/C=C\c2cc(OC)c(OC)c(OC)c2)cc1O [COMBRETASTATIN A4]
IC50 (CCRF-CEM): 2 nM
IC50 (HeLa [2]): 2 nM
IC50 (L1210): 3 nM

CCOC(=O)c1sc(-c2ccc(Cl)cc2)cc1Nc1cc(OC)c(OC)c(OC)c1
IC50 (CCRF-CEM): 4600 nM
IC50 (HeLa [2]): 9800 nM
IC50 (L1210): 6000 nM
IC50 (FM3A): 5100 nM

CCOC(=O)c1sc(-c2ccc(F)cc2)cc1Nc1cc(OC)c(OC)c(OC)c1
IC50 (CCRF-CEM): 990 nM
IC50 (HeLa [2]): 2100 nM
IC50 (L1210): 1100 nM
IC50 (FM3A): 1000 nM

COC(=O)c1sc(-c2ccc(C(F)(F)F)cc2)cc1Nc1cc(OC)c(OC)c(OC)c1
IC50 (CCRF-CEM): 810 nM
IC50 (HeLa [2]): 1300 nM
IC50 (L1210): 1200 nM
IC50 (FM3A): 1100 nM

COC(=O)c1sc(-c2cccs2)cc1Nc1cc(OC)c(OC)c(OC)c1
inhibition (Bos taurus): 62%
Activity (HeLa [9]): Active
IC50 (CCRF-CEM): 160 nM
Activity (HeLa [10]): Active
Activity (HeLa [1]): Active
IC50 (HeLa [2]): 160 nM
Activity (HeLa [11]): Tde
GI50 (PBL [3]): 85700 nM
IC50 (L1210): 130 nM
Activity (HeLa [4]): Active
IC50 (FM3A): 160 nM
Activity (HeLa [12]): Active
Activity (HeLa [13]): Active
Activity (HeLa [14]): Dose-dependent effect
GI50 (PBL [5]): 29300 nM
IC50 [6]: 1200 nM
Activity (HeLa [15]): Active
Activity (HeLa [7]): Active
Activity (HeLa [8]): Active
Activity (HeLa [16]): Active

COC(=O)c1sc(-c2ccc([N+](=O)[O-])cc2)cc1Nc1cc(OC)c(OC)c(OC)c1
IC50 (CCRF-CEM): 760 nM
IC50 (HeLa [2]): 1000 nM
IC50 (L1210): 990 nM
IC50 (FM3A): 930 nM

CCOC(=O)c1sc(-c2ccc(OC)cc2)cc1Nc1cc(OC)c(OC)c(OC)c1
IC50 (CCRF-CEM): 1100 nM
IC50 (HeLa [2]): 2300 nM
IC50 (L1210): 1200 nM
IC50 (FM3A): 1200 nM

COC(=O)c1sc(-c2cc(OC)c(OC)c(OC)c2)cc1Nc1cc(OC)c(OC)c(OC)c1
IC50 (CCRF-CEM): > 250000 nM
IC50 (HeLa [2]): 162000 nM
IC50 (L1210): > 250000 nM
IC50 (FM3A): > 250000 nM

COC(=O)c1sc(-c2ccc(Cl)c(Cl)c2)cc1Nc1cc(OC)c(OC)c(OC)c1
IC50 (CCRF-CEM): 3300 nM
IC50 (HeLa [2]): 5000 nM
IC50 (L1210): 5700 nM
IC50 (FM3A): 4600 nM

COC(=O)c1sc(-c2ccc(OC)cc2)cc1Nc1cc(OC)c(OC)c(OC)c1
inhibition (Bos taurus): 46%
IC50 (CCRF-CEM): 230 nM
IC50 (HeLa [2]): 840 nM
IC50 (L1210): 270 nM
IC50 (FM3A): 250 nM
IC50 [6]: 2000 nM

COC(=O)c1sc(-c2ccc(F)cc2)cc1Nc1cc(OC)c(OC)c(OC)c1
inhibition (Bos taurus): 41%
IC50 (CCRF-CEM): 530 nM
IC50 (HeLa [2]): 880 nM
IC50 (L1210): 560 nM
IC50 (FM3A): 720 nM
IC50 [6]: 2200 nM

COC(=O)c1sc(-c2cccc(OC)c2)cc1Nc1cc(OC)c(OC)c(OC)c1
IC50 (CCRF-CEM): 690 nM
IC50 (HeLa [2]): 800 nM
IC50 (L1210): 1100 nM
IC50 (FM3A): 990 nM

CCOC(=O)c1sc(-c2ccccc2)cc1Nc1cc(OC)c(OC)c(OC)c1
IC50 (CCRF-CEM): 930 nM
IC50 (HeLa [2]): 1400 nM
IC50 (L1210): 1100 nM
IC50 (FM3A): 980 nM

COC(=O)c1sc(-c2ccc(Cl)cc2)cc1Nc1cc(OC)c(OC)c(OC)c1
IC50 (CCRF-CEM): 870 nM
IC50 (HeLa [2]): 870 nM
IC50 (L1210): 1100 nM
IC50 (FM3A): 880 nM
